Source: ChEMBL document CHEMBL5724801, “EUbOPEN Chemogenomics Library - Multiplex” (2024)
Where “and” joins values, the source holds several entries; their conditions need not be identical. Equal entries are not always repeated.

Legend:
HEK-293T = experiment: Multiplex assay against HEK293T; format: toxicity, cell-based; conditions: human
Outline: (§1)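 Tubulin, mitochondrial-mass and membrane-permeability phenotypes are per cents of healthy-nucleus cells. Cells were gated by CellPathfinder machine learning into Hoechst high-intensity objects or normal cells, normal cells into healthy, pyknosed or fragmented nuclei, and pyknosed cells into mitotic or apoptotic. Before that, live cells stained at seeding with Hoechst33342, BioTracker Green Microtubule Cytoskeleton Dye, MitoTracker Red and Annexin V Alexa Fluor 680 were imaged on a CQ1 microscope at 37°C and 5% CO2 after compound addition.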

U2OS = experiment: Multiplex assay against U2OS; format: toxicity, cell-based; conditions: human; outline: as §1
[1] = 12 h, 1 µM, compound concentration 1 uM
[2] = 12 h, 10 µM, compound concentration 10 uM
[3] = 24 h, 1 µM, compound concentration 1 uM
[4] = 24 h, 10 µM, compound concentration 10 uM
[5] = 48 h, 1 µM, compound concentration 1 uM
[6] = 48 h, 10 µM, compound concentration 10 uM

O=C(Nc1cc(C(F)(F)F)cc(C(F)(F)F)c1)c1cc(Cl)ccc1O [IMD-0354]
Population Apoptotic (%) (HEK-293T; [1]): 4.35% and 3.39% | Population Fragmented Nuclei (%) (HEK-293T; [1]): 2.35% and 2.03% | Population Healthy Nuclei (%) (HEK-293T; [1]): 43.53% and 18.24% | Population Hoechst High Intensity Objects (%) (HEK-293T; [1]): 0.58% and 0% | Population Membrane Permeable-Phenotype (%) (HEK-293T; [1]): 0.68% and 0% | Population Mitotic Cells (%) (HEK-293T; [1]): 95.65% and 96.61% | Population Normal (%) (HEK-293T; [1]): 99.42% and 100% | Population Pyknosed Nuclei (%) (HEK-293T; [1]): 54.12% and 79.73% | Total Cell Count (HEK-293T; [1]): 342 and 148 | Population Apoptotic (%) (HEK-293T; [2]): 8.89% and 5.65% | Population Fragmented Nuclei (%) (HEK-293T; [2]): 4.05% and 10.2% | Population Healthy Nuclei (%) (HEK-293T; [2]): 14.86% and 5.44% | Population Hoechst High Intensity Objects (%) (HEK-293T; [2]): 1.33% and 0% | Population Membrane Permeable-Phenotype (%) (HEK-293T; [2]): 0% and 12.5% | Population Mitotic Cells (%) (HEK-293T; [2]): 91.11% and 94.35% | Population Normal (%) (HEK-293T; [2]): 98.67% and 100% | Population Pyknosed Nuclei (%) (HEK-293T; [2]): 81.08% and 84.35% | Population Tubulin-Different-Phenotype (%) (HEK-293T; [2]): 0% | Total Cell Count (HEK-293T; [2]): 225 and 147 | Population Apoptotic (%) (HEK-293T; [3]): 6.35% and 10.83% | Population Fragmented Nuclei (%) (HEK-293T; [3]): 1.67% and 0% | Population Healthy Nuclei (%) (HEK-293T; [3]): 68.26% and 25.47% | Population Hoechst High Intensity Objects (%) (HEK-293T; [3]): 0.48% and 0% | Population Membrane Permeable-Phenotype (%) (HEK-293T; [3]): 2.8% and 4.88% | Population Mitochondria Different-Phenotype (%) (HEK-293T; [3]): 4.9% and 4.88% | Population Mitotic Cells (%) (HEK-293T; [3]): 93.65% and 89.17% | Population Normal (%) (HEK-293T; [3]): 99.52% and 100% | Population Pyknosed Nuclei (%) (HEK-293T; [3]): 30.07% and 74.53% | Population Tubulin-Different-Phenotype (%) (HEK-293T; [3]): 6.99% and 2.44% | Total Cell Count (HEK-293T; [3]): 421 and 161 | Population Apoptotic (%) (HEK-293T; [4]): 5.52% and 6.29% | Population Fragmented Nuclei (%) (HEK-293T; [4]): 3.57% and 12.35% | Population Hoechst High Intensity Objects (%) (HEK-293T; [4]): 0.88% and 0% | Population Membrane Permeable-Phenotype (%) (HEK-293T; [4]): 5.71% and 0% | Population Mitochondria Different-Phenotype (%) (HEK-293T; [4]): 5.71% and 0% | Population Mitotic Cells (%) (HEK-293T; [4]): 94.48% and 93.71% | Population Normal (%) (HEK-293T; [4]): 99.12% and 100% | Population Pyknosed Nuclei (%) (HEK-293T; [4]): 80.8% and 84.12% | Population Tubulin-Different-Phenotype (%) (HEK-293T; [4]): 5.71% and 16.67% | Total Cell Count (HEK-293T; [4]): 226 and 170 | Population Apoptotic (%) (HEK-293T; [5]): 6.21% and 4.35% | Population Fragmented Nuclei (%) (HEK-293T; [5]): 1.53% and 0.99% | Population Healthy Nuclei (%) (HEK-293T; [5]): 78.27% and 53.69% | Population Hoechst High Intensity Objects (%) (HEK-293T; [5]): 0% | Population Membrane Permeable-Phenotype (%) (HEK-293T; [5]): 16.37% and 6.42% | Population Mitochondria Different-Phenotype (%) (HEK-293T; [5]): 2.49% and 3.67% | Population Mitotic Cells (%) (HEK-293T; [5]): 93.79% and 95.65% | Population Normal (%) (HEK-293T; [5]): 100% | Population Pyknosed Nuclei (%) (HEK-293T; [5]): 20.19% and 45.32% | Population Apoptotic (%) (HEK-293T; [6]): 5.97% and 5.04% | Population Fragmented Nuclei (%) (HEK-293T; [6]): 3.97% and 7.69% | Population Healthy Nuclei (%) (HEK-293T; [6]): 16.27% and 10.06% | Population Hoechst High Intensity Objects (%) (HEK-293T; [6]): 0.79% and 0% | Population Membrane Permeable-Phenotype (%) (HEK-293T; [6]): 12.2% and 5.88% | Population Mitochondria Different-Phenotype (%) (HEK-293T; [6]): 21.95% and 11.76% | Population Mitotic Cells (%) (HEK-293T; [6]): 94.03% and 94.96% | Population Normal (%) (HEK-293T; [6]): 99.21% and 100% | Population Pyknosed Nuclei (%) (HEK-293T; [6]): 79.76% and 82.25% | Total Cell Count (HEK-293T; [6]): 254 and 169 | Population Apoptotic (%) (U2OS; [1]): 56.25% and 45.83% | Population Fragmented Nuclei (%) (U2OS; [1]): 0.73% and 2.45% | Population Healthy Nuclei (%) (U2OS; [1]): 91.46% and 82.82% | Population Hoechst High Intensity Objects (%) (U2OS; [1]): 0.24% and 0.61% | Population Membrane Permeable-Phenotype (%) (U2OS; [1]): 0.27% and 2.22% | Population Mitochondria Different-Phenotype (%) (U2OS; [1]): 0% and 7.41% | Population Mitotic Cells (%) (U2OS; [1]): 43.75% and 54.17% | Population Normal (%) (U2OS; [1]): 99.76% and 99.39% | Population Pyknosed Nuclei (%) (U2OS; [1]): 7.8% and 14.72% | Population Tubulin-Different-Phenotype (%) (U2OS; [1]): 0.27% and 0.74% | Total Cell Count (U2OS; [1]): 411 and 164 | Population Apoptotic (%) (U2OS; [2]): 45.45% and 65% | Population Fragmented Nuclei (%) (U2OS; [2]): 2.48% and 9.2% | Population Healthy Nuclei (%) (U2OS; [2]): 87.61% and 79.31% | Population Hoechst High Intensity Objects (%) (U2OS; [2]): 0% | Population Membrane Permeable-Phenotype (%) (U2OS; [2]): 0% and 0.72% | Population Mitochondria Different-Phenotype (%) (U2OS; [2]): 0% and 2.9% | Population Mitotic Cells (%) (U2OS; [2]): 54.55% and 35% | Population Normal (%) (U2OS; [2]): 100% | Population Pyknosed Nuclei (%) (U2OS; [2]): 9.91% and 11.49% | Population Tubulin-Different-Phenotype (%) (U2OS; [2]): 0.26% and 0% | Total Cell Count (U2OS; [2]): 444 and 174 | Population Apoptotic (%) (U2OS; [3]): 40.91% and 57.69% | Population Fragmented Nuclei (%) (U2OS; [3]): 1.32% and 3.81% | Population Healthy Nuclei (%) (U2OS; [3]): 90.38% and 83.81% | Population Hoechst High Intensity Objects (%) (U2OS; [3]): 0% | Population Membrane Permeable-Phenotype (%) (U2OS; [3]): 0.21% and 1.7% | Population Mitochondria Different-Phenotype (%) (U2OS; [3]): 0% and 8.52% | Population Mitotic Cells (%) (U2OS; [3]): 59.09% and 42.31% | Population Normal (%) (U2OS; [3]): 100% | Population Pyknosed Nuclei (%) (U2OS; [3]): 8.3% and 12.38% | Population Tubulin-Different-Phenotype (%) (U2OS; [3]): 0.42% and 0.57% | Total Cell Count (U2OS; [3]): 530 and 210 | Population Apoptotic (%) (U2OS; [4]): 60.24% and 73.33%
